# An excerpt weighted towards active compounds, which were near 2.4% of everything screened.
# UBC9 SUMO inh = inhibitors of human SUMOylation (UBC9); 290,000 tested, 0.36% active; inhibition, % at 35 µM; HTRF SUMOylation assay, SAE1/SAE2 + UBC9, in vitro; in the data active = inhibition above about 50%, passing the limit was not always enough
# Target sequence (P63279 whole entry, looked up): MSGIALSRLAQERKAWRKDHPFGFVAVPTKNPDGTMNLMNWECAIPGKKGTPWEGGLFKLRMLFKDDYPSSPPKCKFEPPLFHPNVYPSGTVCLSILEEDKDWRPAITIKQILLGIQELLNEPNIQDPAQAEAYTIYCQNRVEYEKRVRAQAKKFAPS
# PfM18AAP inh = blocks P. falciparum M18 aspartyl aminopeptidase | recombinant PfM18AAP, H-Glu-NHMec fluorogenic cleavage | inhibition, % at 7.35 µM | 290,000 tested, 1.2% active | AID 1822;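 active = inhibition above the campaign mean inhibition over all tested compounds plus 3 SD, cut at about 28% in these data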;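 note: 0% = plate median of test compound wells and 100% = 2 mM ZnCl2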
# A3A deaminase = human APOBEC3A DNA deaminase inhibition; AID 493011; inhibition, % at 20 µM; recombinant A3A, FAM/TAMRA ssDNA deamination fluorescence; 330,000 tested, 0.41% active;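 active = at least 40% inhibition at 20 µM here, with at most 30% in a related deaminase screen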;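 note: plate controls were A3A with DMSO for no effect and wells lacking A3A enzyme for full effect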
# Target sequence (P31941 whole entry, looked up): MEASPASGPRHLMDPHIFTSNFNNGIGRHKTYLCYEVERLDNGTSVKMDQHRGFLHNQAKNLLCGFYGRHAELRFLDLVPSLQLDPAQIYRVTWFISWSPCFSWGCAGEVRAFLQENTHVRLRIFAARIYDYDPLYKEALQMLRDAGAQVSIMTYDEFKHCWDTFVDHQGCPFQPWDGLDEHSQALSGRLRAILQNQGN
# PfG6PD inh = PfG6PD (Plasmodium falciparum) enzyme inhibition | PfGluPho enzyme, NADPH resazurin-diaphorase fluorescence | inhibition, % at 20 µM | 350,000 tested, 0.78% active;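 active = inhibition reaching at least a set limit at 20 µM in the primary screen, cut at about 59% in these data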;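 note: 0% = DMSO wells with substrate and 100% = DMSO wells lacking glucose-6-phosphate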
# A3G deaminase = inhibitors of human APOBEC3G DNA deaminase. Q9HC16. recombinant A3G, ssDNA deamination FAM/TAMRA fluorescence. 330,000 tested, 0.28% active. inhibition, % at 20 µM;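 active = inhibition of at least 40% at 20 µM, with no more than 30% in the related APOBEC3A deaminase screen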;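 note: plate controls were DMSO wells with A3G for no effect and wells lacking A3G enzyme for full effect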
# HKDC1 inh = blocks human hexokinase HKDC1 activity | Q2TB90 | recombinant HKDC1, G6PDH/diaphorase resazurin coupled fluorescence | inhibition, % at 20 µM | 340,000 tested, 0.16% active | AID 493160;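 active = inhibition above about 35% when tested at 20 µM, limit read from the data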;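 note: plate controls were DMSO wells with enzyme for no effect and DMSO wells lacking enzyme for full effect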
#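 Assay system: in-house recombinant HK5 (HKDC1) enzyme. Input: HKDC1 at 5 µg/mL. Medium: Tris pH 8.0 buffer with MgCl2, Tween-20, BSA, BME. Dosing: single 20 µM dose. Schedule: 90 min reaction incubation at room temperature, dark. Signal: resazurin-to-resorufin fluorescence via G6PDH and diaphorase coupling, 525/613 nm. Controls: DMSO-enzyme wells negative, buffer-substituted wells positive.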
# HKDC1 act conf2 = HKDC1 (human) activation, single-dose confirmed; shares compounds with HKDC1 inh; recombinant HKDC1, G6PDH/diaphorase resazurin fluorescence; stronger effect = lower value; inhibition, % at 20 µM; 740 tested, 14% active;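 active = inhibition at or below a set negative limit, negative inhibition meaning the enzyme was activated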
# The depositor's hits bear a star; ? = inconclusive; nt = no result given.
SMILES,UBC9 SUMO inh,PfM18AAP inh,A3A deaminase,PfG6PD inh,A3G deaminase,HKDC1 inh,HKDC1 act conf2
CCCCNC(=O)c1sc(=S)n2c1[nH]c(=O)c1ccc(C(=O)NCCc3ccc(OC)c(OC)c3)cc12,-12.8,6.7,-3.5,46.2,-0.9,47.9*,49.8
CCN(CC)CCN1c2ccccc2Sc2ccccc21,0.2,6.8,0.0,-2.6,-4.4,3.2,nt
O=C(Nc1cccc(Cl)c1)C1C2C=CC3(O2)C1C(=O)N(CCCN1CCCCC1)C3C(=O)NC1CCCCC1 (stereo unspecified),-3.3,3.1,-1.8,-8.4,-11.4,-6.4,nt
O=C(NCCC(=O)N1CCCC(C(F)(F)F)C1)c1ccc(Br)cc1 (stereo unspecified),-0.3,-3.3,-3.8,12.8,-3.2,36.2*,-12.1
O=C(N/N=C1/C(=O)c2cccc3cccc1c23)c1ccc(Cl)cc1,16.0,5.0,2.6,26.4,0.6,43.5*,-1.5
COC(=O)N/N=C/c1cn(Cc2ccc(F)cc2)c2ccccc12,12.0,3.3,-1.3,-6.0,-5.6,2.2,nt
O=C(c1cccs1)N1CCN(Cc2cccnc2)CC1,22.8,nt,-5.6,-2.0,-7.1,-5.9,nt
O/C=c1\ccc2cccc3nc(C(F)(F)F)nc1c23,19.7,17.4,53.0,10.4,37.4,40.4*,21.2
Cc1ccc(/C=N/Nc2nnc(Cc3ccccc3)c(=O)[nH]2)o1,0.7,4.1,-1.1,-12.5,2.2,8.9,nt
O=C(Nc1ccc(NC(=O)c2ccco2)cc1)c1ccc2c(c1)OCCO2,27.3,-0.1,0.5,-4.1,4.8,11.2,nt
O=C(NNC(=O)c1cccnc1)NC1CCCCC1,1.6,3.4,-2.0,-1.0,-8.0,-59.5,-24.9
O=C(NC(=S)Nn1cnnc1)c1ccccc1,nt,nt,-5.0,15.4,0.5,-0.6,nt
Fc1ccc(N2C(=S)SC(=Nc3ccccc3)C2=Nc2ccccc2)cc1,nt,nt,nt,6.7,nt,-49.6,-31.9
O=C(N/N=C/c1ccccc1OC(=O)c1ccc2c(c1)OCO2)c1ccccc1,5.8,1.2,0.7,13.5,-1.9,-48.1,-18.3
COc1ccc(NC(=O)CN(c2ccc(OC)c(Cl)c2)S(=O)(=O)c2ccccc2)cc1,-7.4,5.4,-3.7,22.9,-4.8,0.1,nt
COc1ccc(N(C(=O)C(C)C)S(=O)(=O)c2cccs2)cc1,-7.6,-8.6,1.2,-14.9,0.0,9.3,nt
O=C(N[C@H](C(=O)O)c1ccccc1)C1CCC(Cn2nnc3ccccc3c2=O)CC1 (stereo partly specified),-4.3,7.4,0.1,nt,-4.2,nt,nt
C=CCn1c(C)cc(C2=NNC(=Nc3ccc(C)cc3)SC2)c1C,5.8,-8.5,0.7,22.5,-4.8,-8.0,nt
O=C(O)[C@@H](c1ccccc1)N1Cc2ccccc2C1=O,33.8,20.5,-1.3,-4.0,-2.5,52.0*,43.8
Cc1onc(-c2c(Cl)cccc2Cl)c1C(=O)c1ccccc1,0.3,-10.7,-1.3,11.8,-5.1,-2.2,nt
Cc1ccc(NC(=O)NN2CCOCC2)cc1,1.4,1.3,3.0,-5.1,-3.7,-4.9,nt
O=C(Cc1cccs1)NCc1ccco1,9.2,2.7,-0.3,14.5,-5.3,-3.5,nt
O=C(O)c1ccc(NC2=C/C(=N/S(=O)(=O)c3ccccc3)c3ccccc3C2=O)cc1,?,0.1,0.0,106.9*,-8.0,71.9*,76.0
O=C(CNC(=O)c1cccs1)OCC(=O)c1ccccc1Cl,7.3,2.2,3.3,-8.3,-6.2,-8.0,nt
O=C1NC(=S)N/C1=C/c1cc2c(cc1[N+](=O)[O-])OCO2,42.2,1.8,-0.5,0.4,-3.6,-66.8,-36.6*
SMILES,UBC9 SUMO inh,PfM18AAP inh,A3A deaminase,PfG6PD inh,A3G deaminase,HKDC1 inh,HKDC1 act conf2
Cc1cc(C)n(-c2ccc(NC(=O)C3CCN(Cc4cc(C)c(C)o4)CC3)cc2)n1,8.4,-7.1,-1.0,-0.1,-0.7,41.0*,-23.3
O=C(CCCCC(=O)Sc1ccccc1)Sc1ccccc1,nt,nt,nt,-5.9,nt,38.7*,-4.4
COC(=O)c1ccc(NC(=O)CSc2n[nH]c(-c3ccncc3)n2)cc1,10.5,-3.0,-2.0,37.9,-6.6,36.3*,43.0
CC1=NC(=O)C(N=Nc2ccccc2)N1c1ccccc1 (stereo unspecified),8.2,-0.3,1.1,-13.3,-6.7,-7.5,nt
COc1ccc(/C=C/C(=O)c2ccc([N+](=O)[O-])o2)cc1OC,nt,nt,-1.8,77.0*,-3.0,32.0,6.2
O=C(NCCc1ccccc1)C(c1cccs1)N(C(=O)CCl)c1ccc(Cl)cc1 (stereo unspecified),-9.7,-22.1,6.8,-0.8,1.0,37.0*,23.0
O=S1(=O)CCC(NC(=S)N2CCCCC2)C1 (stereo unspecified),-4.8,-4.2,4.4,-6.6,-0.9,-8.0,nt
N#CC(C#N)=C1SC(=Nc2ccccc2)C(=Nc2ccccc2)N1c1ccccc1,nt,nt,nt,29.3,nt,-85.7,-31.9
COCCN1C(=O)/C(=C2/C(=O)N(CC(=O)Nc3ccccc3Cl)c3ccccc32)SC1=S,-0.2,-12.4,1.3,-13.4,1.4,0.4,nt
Cc1cc2nnc(SCC(=O)Nc3cc(S(=O)(=O)N4CCOCC4)ccc3Cl)n2c2ccccc12,13.8,-4.6,3.2,38.6,-2.0,47.8*,37.4
CCOC(=O)N1c2ccccc2Sc2ccccc21,4.4,-3.9,-2.6,-8.0,-4.5,-9.4,nt
Cc1cc(NC(=S)NC(=O)c2ccccc2)ccc1-c1cc2ccccc2oc1=O,5.1,1.1,-2.2,12.3,-2.6,-47.5,-13.8
C/C(=N\NC1=NCCN1)c1ccccc1,7.0,3.1,-0.1,-5.2,-4.7,-4.1,nt
CN1CCN(C(=O)c2ccc(COc3ccc(Cl)cc3Cl)cc2)CC1,-15.3,-2.3,1.7,-4.3,5.0,-9.7,nt
Cc1ccc(NC2=CC(=O)CC(C)(C)C2)cc1F,8.0,-1.1,-0.7,5.3,-0.6,-1.4,nt
CCc1c(C)c(C#N)c2nc3ccccc3n2c1NC,18.6,6.0,-0.4,-58.2,-5.6,-65.6,-43.3*
COC(=O)c1sc(NC(=O)CSc2nc3nc(C)cc(C)n3n2)c(C(=O)OC)c1C,nt,nt,5.8,44.0,1.1,35.3*,25.6
Cc1ccc(C(=O)ONc2ccc(N=NC(=O)c3ccccc3O)cc2)cc1,-10.0,-14.2,-5.2,-29.8,-7.1,65.0*,-2.1
CSc1nc2ccc3nc(NC(=O)c4ccc(C)cc4)sc3c2s1,30.4,-3.5,1.5,-0.4,1.1,2.1,nt
COc1ccc(C2=CC3=C(Br)C(=O)C(C)(OC(=O)C4CCCC4)C(=O)C3=CO2)cc1 (stereo unspecified),7.6,nt,13.5,16.3,1.0,52.8*,-18.1
COC1=CC(=O)C=C(OC)C1=O,nt,nt,nt,124.5*,nt,65.7*,75.2
N#C/C(=C\c1ccc(N2CCOCC2)cc1)c1ccccc1,0.0,-3.7,-1.1,54.9,-5.7,5.8,nt

# Compound activity: PubChem BioAssay, several laboratories
